Active and inactive are the calls of the source. No cut-off for these calls is given here.
Experiments:
Mus musculus [1] = experiment: Anticonvulsant activity in ip dosed Albino mouse assessed as protection against maximal electric shock-induced seizure after 0.5 hrs; format: functional
Procedure, shortened: (§1)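 Mice given test compound i.p. in polyethylene glycol at 30, 100 and 300 mg/kg; corneal electrodes delivered 50 mA, 60 Hz for 0.25 s at 0.5 h and 4.0 h after dosing. Protection scored as abolition of hind limb tonic extension.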

Mus musculus [2] = experiment: Anticonvulsant activity in ip dosed Albino mouse assessed as protection against maximal electric shock-induced seizure after 4 hrs; format: functional; procedure, shortened: as §1
Mus musculus [3] = experiment: Anticonvulsant activity in ip dosed Albino mouse assessed as protection against scPTZ-induced seizure after 0.5 hrs; format: functional
Procedure, shortened: (§2)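 Test compound given i.p. in polyethylene glycol at 30, 100 and 300 mg/kg. Pentylenetetrazole 75 mg/kg, as a 0.5% solution, injected subcutaneously in the posterior midline. Animals examined 0.5 h and 4 h after dosing. Value is the minimum dose active in half or more of the mice; dash means no activity at maximum dose.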

Mus musculus [4] = experiment: Anticonvulsant activity in ip dosed Albino mouse assessed as protection against scPTZ-induced seizure after 4 hrs; format: functional; procedure, shortened: as §2
Mus musculus [5] = species on record: Mus musculus; experiment: Hepatotoxicity in Albino mouse assessed as albumin level measured per 100 mL (RVb =1.45 +/- 0.06 g); format: toxicity, organism-based; details: in vivo
Mus musculus [6] = species on record: Mus musculus; experiment: Hepatotoxicity in Albino mouse assessed as globulin level measured per 100 mL (RVb = 0.24 +/- 0.03 g); format: toxicity, organism-based; details: in vivo
Mus musculus [7] = species on record: Mus musculus; experiment: Hepatotoxicity in Albino mouse assessed as total protein level measured per 100 mL (RVb = 1.69 +/- 0.05 g); format: toxicity, organism-based; details: in vivo
Mus musculus [8] = experiment: Neurotoxicity in Albino mouse assessed as minimal motor impairment at 300 mg/kg, ip after 0.5 hrs by rotarod test; format: toxicity, organism-based; design: dose 300 mg/kg, route intraperitoneal; details: in vivo
Procedure, shortened: (§3)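 Mice pretrained on an accelerating rotorod, 3.2 cm diameter, rotating at 10 rpm. Test compound given i.p. in polyethylene glycol at 30, 100 and 300 mg/kg; examined at 0.5 h and 4 h. Neurotoxicity = inability to hold equilibrium on the rod for at least 1 min in each trial. Minimum dose affecting half or more of mice reported.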

Mus musculus [9] = experiment: Neurotoxicity in Albino mouse assessed as minimal motor impairment at 300 mg/kg, ip after 4 hrs by rotarod test; format: toxicity, organism-based; design: dose 300 mg/kg, route intraperitoneal; details: in vivo; procedure, shortened: as §3
Mus musculus [10] = species on record: Mus musculus; experiment: Hepatotoxicity in Albino mouse assessed as change in alkaline phosphatase level; format: toxicity, organism-based; details: in vivo
Procedure, shortened: (§4)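 Serum alkaline phosphatase, SGOT and SGPT levels measured in treated mice versus control; transaminases estimated by the Reitman–Frankel method. Results given as mean ± SEM.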

Mus musculus [11] = species on record: Mus musculus; experiment: Hepatotoxicity in Albino mouse assessed as change in SGOT level; format: toxicity, organism-based; details: in vivo; procedure, shortened: as §4
Mus musculus [12] = species on record: Mus musculus; experiment: Hepatotoxicity in Albino mouse assessed as change in SGPT level; format: toxicity, organism-based; details: in vivo; procedure, shortened: as §4
[13] = Neurotoxicity in ip dosed Albino mouse assessed as minimal motor impairment after 0.5 hrs by rotarod test; format: toxicity, organism-based; details: in vivo; procedure, shortened: as §3
Mus musculus [14] = experiment: Anticonvulsant activity in Albino mouse assessed as protection against maximal electric shock-induced seizure at 300 mg/kg, ip after 0.5 hrs; format: functional, organism-based; design: dose 300 mg/kg; procedure, shortened: as §1
[15] = Neurotoxicity in ip dosed Albino mouse assessed as minimal motor impairment after 4 hrs by rotarod test; format: toxicity, organism-based; details: in vivo; procedure, shortened: as §3
Mus musculus [16] = experiment: Anticonvulsant activity in Albino mouse assessed as protection against scPTZ-induced seizure at 300 mg/kg, ip after 4 hrs; format: functional, organism-based; design: dose 300 mg/kg; procedure, shortened: as §2
Mus musculus [17] = experiment: Anticonvulsant activity in Albino mouse assessed as protection against scPTZ-induced seizure at 300 mg/kg, ip after 0.5 hrs; format: functional, organism-based; design: dose 300 mg/kg; procedure, shortened: as §2
Mus musculus [18] = experiment: Anticonvulsant activity in Albino mouse assessed as protection against maximal electric shock-induced seizure at 300 mg/kg, ip after 4 hrs; format: functional, organism-based; design: dose 300 mg/kg; procedure, shortened: as §1

Row | Structure (SMILES) | ED50 (Mus musculus [1]) | ED50 (Mus musculus [2]) | ED50 (Mus musculus [3]) | ED50 (Mus musculus [4]) | TD50 at 0.5 h [13] | Activity (Mus musculus [14]) | TD50 at 4 h [15] | Activity (Mus musculus [16]) | Activity (Mus musculus [17]) | also measured
1 | COc1ccc(-c2cc(-c3ccc(Cl)cc3)nc(NC(=O)N/N=C\c3ccc([N+](=O)[O-])cc3)n2)cc1OC | 30 mg/kg | 100 mg/kg | 100 mg/kg | 100 mg/kg |  |  |  |  |  | Activity (Mus musculus [5]): 1.74 g; Activity (Mus musculus [6]): 0.26 g; Activity (Mus musculus [7]): 2 g; Activity (Mus musculus [8]): Non-toxic; Activity (Mus musculus [9]): Non-toxic; Activity (Mus musculus [10]): Non-toxic; Activity (Mus musculus [11]): Non-toxic; Activity (Mus musculus [12]): Non-toxic
2 | COc1ccc(-c2cc(-c3ccc(F)cc3)nc(NC(=O)N/N=C(/C)c3ccc(C)cc3)n2)cc1 |  | 100 mg/kg | 300 mg/kg |  | 100 mg/kg | inactive |  |  |  | Activity (Mus musculus [9]): Non-toxic
3 | COc1ccc(-c2cc(-c3ccc(F)cc3)nc(NC(=O)N/N=C\c3ccc([N+](=O)[O-])cc3)n2)cc1OC | 100 mg/kg | 300 mg/kg | 300 mg/kg |  |  |  | 300 mg/kg | inactive |  | Activity (Mus musculus [8]): Non-toxic
4 | COc1ccc(-c2cc(-c3ccc(Cl)cc3)nc(NC(=O)N/N=C\c3ccccc3Cl)n2)c(OC)c1 |  | 300 mg/kg |  |  |  | inactive |  | inactive | inactive | 
5 | COc1ccc(-c2cc(-c3ccc(F)cc3)nc(NC(=O)N/N=C\c3ccccc3[N+](=O)[O-])n2)c(OC)c1 | 300 mg/kg |  |  | 300 mg/kg |  |  |  |  | inactive | Activity (Mus musculus [18]): inactive
6 | COc1ccc(-c2cc(-c3ccc(Cl)cc3)nc(NC(=O)N/N=C(/C)c3ccccc3Cl)n2)cc1 |  |  |  | 300 mg/kg |  | inactive |  |  | inactive | Activity (Mus musculus [18]): inactive
7 | CCC1(C)CC(=O)NC1=O (stereo unspecified) [ETHOSUXIMIDE] |  |  | 100 mg/kg | 300 mg/kg |  | inactive |  |  |  | Activity (Mus musculus [18]): inactive; Activity (Mus musculus [8]): Non-toxic; Activity (Mus musculus [9]): Non-toxic
8 | C/C(=N/NC(=O)Nc1nc(-c2ccc(C)cc2)cc(-c2ccc(F)cc2)n1)c1ccc(Cl)cc1 | 30 mg/kg | 100 mg/kg | 100 mg/kg | 300 mg/kg |  |  | 300 mg/kg |  |  | Activity (Mus musculus [5]): 1.62 g; Activity (Mus musculus [6]): 0.31 g; Activity (Mus musculus [7]): 1.93 g; Activity (Mus musculus [8]): Non-toxic; Activity (Mus musculus [10]): Non-toxic; Activity (Mus musculus [11]): Non-toxic; Activity (Mus musculus [12]): Non-toxic
9 | COc1ccc(/C(C)=N\NC(=O)Nc2nc(-c3ccc(F)cc3)cc(-c3ccc([N+](=O)[O-])cc3)n2)cc1 | 100 mg/kg |  | 100 mg/kg | 300 mg/kg | 300 mg/kg |  |  |  |  | Activity (Mus musculus [18]): inactive; Activity (Mus musculus [9]): Non-toxic
10 | COc1ccc(-c2cc(-c3ccc(Cl)cc3)nc(NC(=O)N/N=C(/C)c3ccc(C)cc3)n2)cc1 | 300 mg/kg |  |  |  |  |  |  | inactive | inactive | Activity (Mus musculus [18]): inactive
11 | COc1ccc(-c2cc(-c3ccc(F)cc3)nc(NC(=O)N/N=C\c3ccccc3Cl)n2)c(OC)c1 |  | 300 mg/kg |  |  |  | inactive |  | inactive | inactive | 
12 | C/C(=N/NC(=O)Nc1nc(-c2ccc(C)cc2)cc(-c2ccc(Cl)cc2)n1)c1ccc([N+](=O)[O-])cc1 | 100 mg/kg | 300 mg/kg | 300 mg/kg | 300 mg/kg | 100 mg/kg |  | 100 mg/kg |  |  | 
13 | COc1ccc(-c2cc(-c3ccc(Cl)cc3)nc(NC(=O)N/N=C\c3cccc(Cl)c3)n2)cc1OC | 100 mg/kg | 300 mg/kg |  | 300 mg/kg | 300 mg/kg |  | 300 mg/kg |  | inactive | 
14 | COc1ccc(/C(C)=N\NC(=O)Nc2nc(-c3ccc(Cl)cc3)cc(-c3ccc([N+](=O)[O-])cc3)n2)cc1 |  | 300 mg/kg |  |  |  | inactive |  | inactive | inactive | 
15 | CCC1(c2ccccc2)C(=O)NC(=O)NC1=O [PHENOBARBITAL] | 100 mg/kg | 30 mg/kg |  |  | 100 mg/kg |  | 300 mg/kg | inactive | inactive | 
16 | COc1ccc(-c2cc(-c3ccc(F)cc3)nc(NC(=O)N/N=C\c3cccc(Cl)c3)n2)cc1OC | 300 mg/kg | 300 mg/kg |  |  |  |  |  | inactive | inactive | 
17 | O=C1NC(=O)C(c2ccccc2)(c2ccccc2)N1 [PHENYTOIN] | 30 mg/kg | 30 mg/kg |  |  | 100 mg/kg |  | 100 mg/kg | inactive | inactive | 
18 | C/C(=N/NC(=O)Nc1nc(-c2ccc(C)cc2)cc(-c2ccc(F)cc2)n1)c1ccc([N+](=O)[O-])cc1 | 100 mg/kg | 300 mg/kg |  | 300 mg/kg | 100 mg/kg |  | 100 mg/kg |  | inactive | 
19 | C/C(=N/NC(=O)Nc1nc(-c2ccc(F)cc2)cc(-c2ccc([N+](=O)[O-])cc2)n1)c1ccc(C)cc1 | 100 mg/kg | 300 mg/kg | 300 mg/kg | 300 mg/kg |  |  | 300 mg/kg |  |  | Activity (Mus musculus [8]): Non-toxic
20 | COc1ccc(-c2cc(-c3ccc(Cl)cc3)nc(NC(=O)N/N=C\c3ccccc3[N+](=O)[O-])n2)c(OC)c1 |  | 300 mg/kg |  |  |  | inactive |  | inactive | inactive | 
21 | C/C(=N/NC(=O)Nc1nc(-c2ccc(Cl)cc2)cc(-c2ccc([N+](=O)[O-])cc2)n1)c1ccc(C)cc1 | 300 mg/kg | 300 mg/kg |  | 300 mg/kg |  |  |  |  | inactive | 
22 | C/C(=N/NC(=O)Nc1nc(-c2ccc(C)cc2)cc(-c2ccc(Cl)cc2)n1)c1ccc(Cl)cc1 | 30 mg/kg | 300 mg/kg | 300 mg/kg | 300 mg/kg |  |  |  |  |  | Activity (Mus musculus [5]): 1.52 g; Activity (Mus musculus [6]): 0.19 g; Activity (Mus musculus [7]): 1.71 g; Activity (Mus musculus [8]): Non-toxic; Activity (Mus musculus [9]): Non-toxic; Activity (Mus musculus [10]): Non-toxic; Activity (Mus musculus [11]): Non-toxic; Activity (Mus musculus [12]): Non-toxic

Source: ChEMBL document CHEMBL1165886, “Synthesis, anticonvulsant and toxicity screening of newer pyrimidine semicarbazone derivatives” (Eur J Med Chem, 2010)
